Data as given in ChEMBL document CHEMBL4834420, “Projected Dose Optimization of Amino- and Hydroxypyrrolidine Purine PI3Kδ Immunomodulators” (J Med Chem, 2021).

What was measured:
[1] = Protein binding in Wistar Han rat plasma; assay type: ADME, cell-free; settings: read-out: PPB (converted)
[2] = Unbound trough plasma concentration Brown Norway rat at 30 mg/kg, po; assay type: ADME, organism-based; settings: in vivo
[3] = Intrinsic clearance in Wistar Han rat at 0.5 mg/kg, iv or 1 mg/kg, po; assay type: ADME, organism-based; settings: in vivo
[4] = Trough plasma concentration Brown Norway rat at 10 mg/kg, po; assay type: ADME, organism-based; settings: in vivo, read-out: Cmin
Cytochrome P450 2C8 = biological target: T1, Cytochrome P450 2C8 (Homo sapiens, UniProt P10632); test: Inhibition of CYP2C8 (unknown origin); assay type: ADME
T1 sequence (P10632 whole entry): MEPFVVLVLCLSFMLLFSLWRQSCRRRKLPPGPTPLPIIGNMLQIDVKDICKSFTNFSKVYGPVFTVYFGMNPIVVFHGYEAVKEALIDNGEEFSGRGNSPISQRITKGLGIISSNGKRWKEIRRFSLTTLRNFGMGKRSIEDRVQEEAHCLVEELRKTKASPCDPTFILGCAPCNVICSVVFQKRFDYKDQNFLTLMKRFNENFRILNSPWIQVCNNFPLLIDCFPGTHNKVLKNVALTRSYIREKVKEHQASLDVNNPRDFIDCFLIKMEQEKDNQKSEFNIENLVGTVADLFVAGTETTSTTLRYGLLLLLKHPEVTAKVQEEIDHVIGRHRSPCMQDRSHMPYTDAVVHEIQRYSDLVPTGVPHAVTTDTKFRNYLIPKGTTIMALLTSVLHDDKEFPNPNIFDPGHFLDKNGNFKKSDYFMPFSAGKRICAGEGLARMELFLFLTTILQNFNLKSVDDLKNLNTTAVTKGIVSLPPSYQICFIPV

[5] = biological target: T2, Phosphatidylinositol 4,5-bisphosphate 3-kinase catalytic subunit delta isoform (Mus musculus, UniProt O35904); test: Inhibition of mouse PI3Kdelta
T2 sequence (O35904 whole entry): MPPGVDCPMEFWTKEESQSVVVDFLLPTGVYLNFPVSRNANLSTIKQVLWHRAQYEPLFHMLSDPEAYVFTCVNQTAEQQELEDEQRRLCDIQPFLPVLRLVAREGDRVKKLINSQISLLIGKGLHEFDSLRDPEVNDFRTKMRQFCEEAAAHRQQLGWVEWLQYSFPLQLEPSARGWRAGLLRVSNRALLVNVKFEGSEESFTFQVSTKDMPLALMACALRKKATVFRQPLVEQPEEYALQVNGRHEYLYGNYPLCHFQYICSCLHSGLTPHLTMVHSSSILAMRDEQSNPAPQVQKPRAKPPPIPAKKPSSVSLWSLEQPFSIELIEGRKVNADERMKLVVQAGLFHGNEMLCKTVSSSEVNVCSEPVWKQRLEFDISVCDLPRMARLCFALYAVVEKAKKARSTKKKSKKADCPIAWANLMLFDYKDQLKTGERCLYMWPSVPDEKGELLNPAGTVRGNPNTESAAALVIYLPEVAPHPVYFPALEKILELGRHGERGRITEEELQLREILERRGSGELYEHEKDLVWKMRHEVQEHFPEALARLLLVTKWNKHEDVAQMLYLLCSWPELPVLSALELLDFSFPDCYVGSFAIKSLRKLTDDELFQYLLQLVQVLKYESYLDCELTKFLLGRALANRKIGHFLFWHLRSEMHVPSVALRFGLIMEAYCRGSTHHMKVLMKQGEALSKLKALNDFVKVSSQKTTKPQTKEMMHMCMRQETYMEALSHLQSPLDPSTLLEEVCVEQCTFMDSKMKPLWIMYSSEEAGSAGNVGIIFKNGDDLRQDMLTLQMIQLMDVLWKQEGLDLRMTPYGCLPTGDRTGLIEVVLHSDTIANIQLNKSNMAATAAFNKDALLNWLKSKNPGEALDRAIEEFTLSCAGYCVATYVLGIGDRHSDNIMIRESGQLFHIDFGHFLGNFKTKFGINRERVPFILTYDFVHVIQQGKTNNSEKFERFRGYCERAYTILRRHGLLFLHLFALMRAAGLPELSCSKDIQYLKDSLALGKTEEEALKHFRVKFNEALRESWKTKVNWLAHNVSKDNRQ

Rattus norvegicus = test: Immunomodulatory activity in ovalbumin induced Brown Norway rat allergic rhinitis model assessed as reduction in BAL count at 10 mg/kg, po administered for 2 days and treated with ovalbumin after 1 hr post second dose; assay type: functional; design: scale not given: the % may be the effect or the level left; settings: time 2 day
Outline: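 Brown Norway rats were presensitized with ovalbumin, 0.020 mg ip daily for 14 days. They then received compound orally for 2 days (0.3–30 mg/kg range studied). Ovalbumin challenge came 1 h after the second dose. Eosinophil cell count in bronchoalveolar lavage was assessed 48 h later.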

[6] = Plasma clearance in C57BL/6 mouse at 1 mg/kg, iv or 3 mg/kg, po; assay type: ADME, organism-based
Cytochrome P450 2B6 = biological target: T3, Cytochrome P450 2B6 (Homo sapiens, UniProt P20813); test: Inhibition of CYP2B6 (unknown origin); assay type: ADME
T3 sequence (P20813 whole entry): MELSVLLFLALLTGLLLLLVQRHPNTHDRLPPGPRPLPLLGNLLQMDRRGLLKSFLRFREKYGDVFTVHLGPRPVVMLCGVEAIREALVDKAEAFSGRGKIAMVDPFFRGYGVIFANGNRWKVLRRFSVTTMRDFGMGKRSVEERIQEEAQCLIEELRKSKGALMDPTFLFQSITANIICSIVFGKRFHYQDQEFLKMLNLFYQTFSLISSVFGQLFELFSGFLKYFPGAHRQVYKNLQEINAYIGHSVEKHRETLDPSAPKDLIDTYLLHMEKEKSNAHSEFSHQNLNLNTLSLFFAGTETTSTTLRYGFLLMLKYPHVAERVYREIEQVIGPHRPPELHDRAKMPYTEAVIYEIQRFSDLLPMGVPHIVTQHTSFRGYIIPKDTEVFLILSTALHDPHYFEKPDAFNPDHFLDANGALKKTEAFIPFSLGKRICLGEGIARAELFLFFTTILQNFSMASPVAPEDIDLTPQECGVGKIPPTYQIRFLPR

Cytochrome P450 2D6 = Cytochrome P450 2D6 (Homo sapiens, UniProt P10635); test: Inhibition of CYP2D6 (unknown origin); assay type: ADME
Cytochrome P450 2D6, sequence (P10635 whole entry): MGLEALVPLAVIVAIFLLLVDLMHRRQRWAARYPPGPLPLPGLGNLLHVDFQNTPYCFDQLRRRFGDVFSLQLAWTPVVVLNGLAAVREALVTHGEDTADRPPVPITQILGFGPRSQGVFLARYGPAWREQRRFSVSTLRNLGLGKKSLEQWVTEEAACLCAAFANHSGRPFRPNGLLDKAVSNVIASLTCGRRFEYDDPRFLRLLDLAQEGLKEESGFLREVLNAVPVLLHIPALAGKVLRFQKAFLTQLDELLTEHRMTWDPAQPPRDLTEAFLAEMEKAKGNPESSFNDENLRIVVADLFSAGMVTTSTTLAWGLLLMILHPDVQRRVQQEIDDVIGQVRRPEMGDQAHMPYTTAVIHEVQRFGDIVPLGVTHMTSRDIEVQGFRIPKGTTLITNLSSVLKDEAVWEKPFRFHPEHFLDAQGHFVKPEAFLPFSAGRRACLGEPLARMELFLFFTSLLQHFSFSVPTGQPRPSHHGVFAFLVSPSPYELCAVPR

[7] = Intrinsic clearance in C57BL/6 mouse at 1 mg/kg, iv or 3 mg/kg, po; assay type: ADME, organism-based; settings: in vivo
P-gp (MDR1) = test: Efflux ratio of apparent permeability from basolateral to apical side over apical to basolateral side in dog MDCK2 cells expressing MDR1 PGP; assay type: ADME, cell-based, Canis lupus familiaris, MDCKII-MDR1; settings: MDCK-MDR1
[8] = Dissociation constant, pKa of compound; assay type: physicochemical
[9] = Volume of distribution in Wistar Han rat; assay type: ADME; settings: in vivo
[10] = Inhibition of rat PI3Kdelta
[11] = Oral bioavailability in C57BL/6 mouse; assay type: ADME, organism-based; settings: in vivo
[12] = Oral bioavailability in Beagle dog; assay type: ADME, organism-based, Canis lupus familiaris; settings: in vivo
[13] = Trough plasma concentration Brown Norway rat at 30 mg/kg, po; assay type: ADME, organism-based; settings: in vivo, read-out: Cmin
[14] = Plasma clearance in Wistar Han rat at 0.5 mg/kg, iv or 1 mg/kg, po; assay type: ADME, organism-based
[15] = Protein binding in Beagle dog plasma; assay type: ADME, cell-free, Canis lupus familiaris; settings: read-out: PPB (converted)
Cytochrome P450 2C19 = Cytochrome P450 2C19 (Homo sapiens, UniProt P33261); test: Inhibition of CYP2C19 (unknown origin); assay type: ADME
Cytochrome P450 2C19, sequence (P33261 whole entry): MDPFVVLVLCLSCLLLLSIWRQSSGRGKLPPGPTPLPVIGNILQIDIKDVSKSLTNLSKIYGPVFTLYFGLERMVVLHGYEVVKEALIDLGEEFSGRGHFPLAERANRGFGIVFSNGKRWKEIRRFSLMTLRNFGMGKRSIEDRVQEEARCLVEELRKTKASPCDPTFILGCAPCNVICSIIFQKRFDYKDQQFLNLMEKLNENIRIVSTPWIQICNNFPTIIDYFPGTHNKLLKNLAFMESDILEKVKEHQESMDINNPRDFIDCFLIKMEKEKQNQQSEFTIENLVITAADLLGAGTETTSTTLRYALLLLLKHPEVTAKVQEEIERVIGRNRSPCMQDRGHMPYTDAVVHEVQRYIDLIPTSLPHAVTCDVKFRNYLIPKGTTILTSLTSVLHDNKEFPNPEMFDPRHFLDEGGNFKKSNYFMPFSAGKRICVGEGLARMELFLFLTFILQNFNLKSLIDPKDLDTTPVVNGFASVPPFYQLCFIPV

fraction unbound [1]: 0.18
fCmin [2]: 62 nM
CL [3]: 64 mL/min/kg
concentration [4]: 14 nM
IC50 (Cytochrome P450 2C8): > 50 µM
IC50 [5]: 0.0022 µM
clearance [6]: 45 mL/min/kg
IC50 (Cytochrome P450 2B6): > 50 µM
IC50 (Cytochrome P450 2D6): > 50 µM
CL [7]: 10 mL/min/kg
efflux ratio (P-gp (MDR1)): 16
pKa [8]: 3.06
Vd [9]: 1 L/kg
IC50 [10]: 0.0066 µM
bioavailability [11]: 77%
bioavailability [12]: 95%
concentration [13]: 103 nM
clearance [14]: 8.1 mL/min/kg
fraction unbound [15]: 0.9
IC50 (Cytochrome P450 2C19): > 50 µM
Compound: CCn1c(-c2cnc(C)nc2)nc2c(N[C@H]3CCN(C(=O)C4CC4)C3)ncnc21
Activity (Rattus norvegicus): 50%
